Laboratory results taken from the RNAGym collection of RNA variant scans (doi:10.1126/science.aae0568).
Fewer inactive variants are shown than the library holds.

B1: tRNA (parent)
chain: GUUCCGUUGGCGUAAUGGUAACGCGUCUCCCUCCUAAGGAGAAGACUGCGGGUUCGAGUCCCGUACGGAACG

Variants of: B1
Experiment: yeast fitness relative to wild type (ratio to wild type); higher = fitter; tRNA-Arg(CCU), competitive growth, 37 C, YPD
Method in brief: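 Changes in genotype frequencies gave Darwinian fitness relative to wild type. Frequencies were read by 100-nucleotide paired-end sequencing of gene amplicons before and after pooled Saccharomyces cerevisiae strains, carrying tRNA-Arg(CCU) gene variants at the native locus, were competed in YPD at 37°C for 24 hours in six replicates. A genotype was kept only with ≥ 100 starting reads, and estimates < 0.5 were set to 0.5.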

Variant	yeast fitness
G6A G18C A21C C33A	0.605
G6A G41C A43G C49U	0.745
G6A C29G U47C U59A	≤ 0.5
G6A G10C C34U G52C	≤ 0.5
G6A C24G U35A G48C A69G	0.574
G6A C29U A57G U59C C62U	≤ 0.5
G6A G23C C30G G39C	≤ 0.5
G6A C30U C33U C46U	≤ 0.5
G6A G9U C11U A70C	0.533
G6A C31U C34U G52A	≤ 0.5
G6A C22U C29G A42G	≤ 0.5
G6A G39C C55G	≤ 0.5
G6A C11G U35A A37U	≤ 0.5
G6A C24A U53C A57C A65U	≤ 0.5
G6A G44A G51C C66U	≤ 0.5
G6A U8A G52A G56C	≤ 0.5
G6A C11G A21G C24A G52A C60A A69G	≤ 0.5
G6A C11A U54G	0.563
G6A C22A C31U G68C	0.709
G6A C31A C55G C66A	≤ 0.5
G6A C11U A70C	0.578
G6A C22G A37G U47A A70C	≤ 0.5
G6A U7C G41A A42C G50C A70G	0.593
G6A G18A	0.824

Variant	yeast fitness
G6A U7A G38C	0.603
G6A C24A A43C G52C C66G A69G	≤ 0.5
G6A G25A A40C A57C C61A G67A	≤ 0.5
G6A G44C	0.799
G6A C27G A36U C46U G67A	≤ 0.5
G6A G10C C24U C34U A36U C46A	≤ 0.5
G6A G10A G17A	0.55
G6A G25A U59C	≤ 0.5
G6A C31A	0.819
G6A C31G	0.975
G6A C31U	0.933
G6A G63A	0.883
G6A C29U C31A C34U G56A	≤ 0.5
G6A C22G C62G	≤ 0.5
G6A U8A A42U	≤ 0.5
G6A C49G	0.904
G6A C49A	0.625
G6A G17A U19A C31G U53C U54A	≤ 0.5
G6A G23A	0.877
G6A G23C	0.643
G6A G12A U13C U16A U19G G23A G58A G68A	≤ 0.5
G6A C22U A40C	≤ 0.5
G6A G18C A37C C62A	0.604
G6A C31U C46A A57U C60U	≤ 0.5

Variant	yeast fitness
G6A G12C	0.855
G6A G17C G51A	≤ 0.5
G6A C27A C60A U64A	≤ 0.5
G6A C55A G67A	0.534
G6A C33A A42C	0.578
G6A C22G G44C A70C	≤ 0.5
G6A C24A G38A G39C G52A	0.625
G6A C31A A69U	0.506
G6A C29U A43C C46U	0.623
G6A G10A	0.859
G6A C22U C34G G56C	0.693
G6A G10A A45G	0.647
G6A C22U C27G A36G A43G	≤ 0.5
G6A C24U C61G C66U A69U	0.568
G6A C49U A65U	0.667
G6A C49U A65C	0.701
G6A G10A C60G	≤ 0.5
G6A C62U A65C	0.763
G6A G12C U16A A21C	≤ 0.5
G6A C62G A70G	≤ 0.5
G6A C24G C34G	≤ 0.5
G6A G38C U54A A65C	≤ 0.5
G6A G25C C33U G48A G63A	≤ 0.5
G6A C24U G38A C61G C66U A69U	≤ 0.5

Variant	yeast fitness
G6A C22U U35C C55A C66U	≤ 0.5
G6A U7A A20G C46G	0.538
G6A G18C C49A C61G	≤ 0.5
G6A C30A C31U A45C C55G	≤ 0.5
G6A G12C U16C C31U G52C	0.555
G6A C34A A40U G52A A65U A70C	≤ 0.5
G6A C11G C34G A42G C62U	0.609
G6A G39C G44C C46U	≤ 0.5
G6A G9C	0.81
G6A C27G A65C	0.562
G6A G12C U16A A21C G56A	0.536
G6A C27G A40C	0.545
G6A C22U A40C A69U	0.63
G6A C22U C61U A70G	≤ 0.5
G6A C27A A65G A70C	≤ 0.5
G6A G9C C11G C27U C34U G68A	≤ 0.5
G6A C61G A70C	0.522
G6A C11U U13C A43G G67U	≤ 0.5
G6A C33A A37C G58A C66U G67U	≤ 0.5
G6A G18A C30U C55G	≤ 0.5
G6A G12C U16C A21U C66U	0.571
G6A G9A A21U C31G	≤ 0.5
G6A C34U A65C	0.54
G6A G39A	0.916

Variant	yeast fitness
G6A C29U C33G G67A	≤ 0.5
G6A C11G C33G A70U	≤ 0.5
G6A G10A G18A C27G A37G G38A	≤ 0.5
G6A G23C C49G U53G A57G	0.567
G6A C33G C34G	≤ 0.5
G6A G44A C46A G52A	0.629
G6A C11U C22U	0.566
G6A C33U C34U C62G	≤ 0.5
G6A C33G C34G G41A G58C A70C	0.519
G6A C11A G17A U35G U59C	≤ 0.5
G6A C11G U35A A37U A70C	≤ 0.5
G6A G9A A14U G63A	0.747
G6A C34U U64A	≤ 0.5
G6A G10C A15U C61A	≤ 0.5
G6A G18C C22G C33G	≤ 0.5
G6A C60G A70C	0.531
G6A G18U C24A U32A G38A A43G A45U G52A	0.641
G6A C61U A69U	0.632
G6A C27A	0.707
G6A C29U A43C C46U C49U G56C	≤ 0.5
G6A U8C A42C A45U C61G	≤ 0.5
G6A C22G U47A A65G	≤ 0.5
G6A G38A G56A	0.679
G6A G9C C11G G48C U59A	≤ 0.5

Variant	yeast fitness
G6A G58A G68C	0.649
G6A C31U G41C A42U C66U	≤ 0.5
G6A C33A	0.686
G6A G9C C11G C34U G68A	0.574
G6A U8C A14C C61U	≤ 0.5
G6A G50A G56U G58A	≤ 0.5
G6A C24U A42U U53G G68C	≤ 0.5
G6A G12A U54C C60G	≤ 0.5
G6A G44A C60G U64C	≤ 0.5
G6A G56A G67U	≤ 0.5
G6A G18C A21C C33A G52A	≤ 0.5
G6A G10A C22G G25C	≤ 0.5
G6A C11U G68C	0.54
G6A C22U C29G	≤ 0.5
G6A G9C A21G	0.537
G6A G48C C66U	0.769
G6A U8A G23C	≤ 0.5
G6A C11A C46A A57G	≤ 0.5
G6A C24U C61G C66U	0.724
G6A C62U G67C	≤ 0.5
G6A C31A G41A A45U G58C	≤ 0.5
G6A C62U	0.921
G6A G17C G18C A45G	≤ 0.5
G6A G12A A15C C24A	≤ 0.5

Variant	yeast fitness
G6A U8A C11U	≤ 0.5
G6A C22U A42C G52A G56C	≤ 0.5
G6A C61G G67C	0.546
G6A U7G C22G G50A	≤ 0.5
G6A G52A	0.677
G6A C49G C61U A69G	≤ 0.5
G6A C30G A57C G58C	≤ 0.5
G6A C34A G58C A65C A69C	≤ 0.5
G6A C55G	0.656
G6A C55A	0.587
G6A C22U C30G A36G C62U A65U	≤ 0.5
G6A C31G G41A	≤ 0.5
G6A C11U U13C C27G	0.507
G6A G17A C31A C33G G38A	≤ 0.5
G6A G44A A45G G51C C66U A69C	≤ 0.5
G6A C11U	0.801
G6A C27G A36C A42C A69C	≤ 0.5
G6A G23A A42G C46U C55G	0.522
G6A C46U	0.976
G6A C46G	0.937
G6A G52C C66U	0.584
G6A C22U C49A	≤ 0.5
G6A G44A C46A	≤ 0.5
